Here are results for three compounds from ChEMBL document CHEMBL1152435, “Efficacious 11beta-hydroxysteroid dehydrogenase type I inhibitors in the diet-induced obesity mouse model” (J Med Chem, 2009).

In general, inhibition in vivo refers to how much of the control response was suppressed. Usually clearance stands for the volume of plasma or blood freed of the substance per unit of time. For orientation: AUC means concentration integrated over time. One may read the Cmax as the peak of the concentration-time curve. One may read the Tmax as the time from dosing to the highest level. As a reminder, the bioavailability is dose-corrected exposure relative to a reference, in per cent.

For series [1], the system named is Cynomolgus monkey. Kind of series: Reduction of plasma insulin level in normal cynomolgus monkey at 1 mg/kg after 8 hrs. It is filed as functional, Macaca fascicularis. Also noted: scale not given: the % may be the effect or the level left.
Series [2] has as its system Cynomolgus monkey. Kind of series: Reduction of plasma insulin level in normal cynomolgus monkey at 3 mg/kg after 8 hrs. It is filed as functional, Macaca fascicularis. On the set-up: scale not given: the % may be the effect or the level left.
Series [3] has as its system Mus musculus. Kind of series: Inhibition of 11betaHSD1 in C57Bl6 mouse epididymal fat tissue assessed as conversion of [3H]cortisone to [3H]cortisol at 10 mg/kg, po after 5 hrs. The class given is functional. The note with it: C57Bl6, Adipose tissue. The procedure, abridged:
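Mice were killed 5 h after a single oral dose. Whole liver and epididymal fat were excised, and each intact tissue was incubated in medium containing [3H]-cortisone to measure ex vivo 11β-HSD1 activity.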

Series [4] can be described thus: Clearance in C57/B6 mouse at 2 mg/kg, iv. The class given is ADME, organism-based. Also noted: dose 2 mg/kg, route intravenous. The settings on record: in vivo.
The nature of series [5]: Volume of distribution at steady state in C57/B6 mouse at 2 mg/kg, iv. The class given is ADME, organism-based. On the set-up: dose 2 mg/kg, route intravenous. The settings on record: in vivo, read-out: Vdss.
A short description of series [6]: AUC in C57/B6 mouse at 2 mg/kg, iv. On the set-up: dose 2 mg/kg, route intravenous. The note with it: plasma. The class given is ADME, organism-based.
A short description of series [7]: Half life in C57/B6 mouse at 2 mg/kg, iv. Also noted: dose 2 mg/kg, route intravenous. The class given is ADME, organism-based. The settings on record: in vivo.
The nature of series [8]: Cmax in C57/B6 mouse at 10 mg/kg, po. The class given is ADME, organism-based. Also noted: dose 10 mg/kg, route oral. The note with it: in vivo.
Series [9] can be described thus: Tmax in C57/B6 mouse at 10 mg/kg, po. The settings on record: in vivo. The class given is ADME, organism-based. Also noted: dose 10 mg/kg, route oral.
Series [10] is described as follows: AUC in C57/B6 mouse at 10 mg/kg, po. It is filed as ADME, organism-based. Also noted: dose 10 mg/kg, route oral. The settings on record: plasma.
Series [11] can be described thus: Half life in C57/B6 mouse at 10 mg/kg, po. The class given is ADME, organism-based. Also noted: dose 10 mg/kg, route oral. The settings on record: in vivo.
Series [12] can be described thus: Oral bioavailability in C57/B6 mouse at 10 mg/kg. It is filed as ADME, organism-based. The note with it: in vivo.
Series [13] relates to Mus musculus. Kind of series: Inhibition of 11betaHSD1 in DIO-C57B6 mouse liver at 30 mg/kg in food containing 0.5 mg/gram of high fat diet after 96 hrs. The class given is functional.
Series [14] is described as follows: Drug level in DIO-C57/B6 mouse serum in stress free condition at 30 mg/kg in food containing 0.5 mg/gram of high fat diet for 31 days measured on day 4 at 10 am. The note with it: po, read-out: Drug uptake. It is filed as ADME, organism-based. Also noted: dose 30 mg/kg.
Series [15] in a line: Drug level in DIO-C57/B6 mouse liver in stress free condition at 30 mg/kg in food containing 0.5 mg/gram of high fat diet for 31 days measured on day 4 at 10 am. It is filed as ADME, organism-based. On the set-up: dose 30 mg/kg. The settings on record: po, read-out: Drug uptake.
Series [16] is described as follows: Drug level in DIO-C57/B6 mouse fat in stress free condition at 30 mg/kg in food containing 0.5 mg/gram of high fat diet for 31 days measured on day 4 at 10 am. On the set-up: dose 30 mg/kg. The settings on record: fat (adipose tissue), po, read-out: Drug uptake. The class given is ADME, organism-based.
A short description of series [17]: Drug level in DIO-C57/B6 mouse serum in stress free condition at 30 mg/kg in food containing 0.5 mg/gram of high fat diet for 31 days measured on day 4 at 10 pm. It is filed as ADME, organism-based. On the set-up: dose 30 mg/kg. The note with it: po, read-out: Drug uptake.
Series [18] can be described thus: Drug level in DIO-C57/B6 mouse liver in stress free condition at 30 mg/kg in food containing 0.5 mg/gram of high fat diet for 31 days measured on day 4 at 10 pm. The class given is ADME, organism-based. Also noted: dose 30 mg/kg. The settings on record: po, read-out: Drug uptake.
Series [19] can be described thus: Drug level in DIO-C57/B6 mouse fat in stress free condition at 30 mg/kg in food containing 0.5 mg/gram of high fat diet for 31 days measured on day 4 at 10 pm. The class given is ADME, organism-based. Also noted: dose 30 mg/kg. The note with it: fat (adipose tissue), po, read-out: Drug uptake.
Series [20] has as its system Mus musculus. Kind of series: Reduction in glucose level in DIO-C57/B6 mouse serum in stress free condition administered compound at 0.5 mg/gram of high fat diet by 28 day food mix study. It is filed as functional, organism-based.
Series [21] concerns Mus musculus. Kind of series: Reduction in insulin level in DIO-C57/B6 mouse serum in stress free condition administered compound at 0.5 mg/gram of high fat diet by 28 day food mix study. The class given is functional, organism-based.
A short description of series [22]: in vitro. The note with it: mouse, liver microsomes. Background: Microsomes from liver hold many membrane-bound enzymes, among them those of drug oxidation.
A short description of series [23]: in vitro. The settings on record: human, liver microsomes.
Series [24] is described as follows: Metabolic stability in mouse liver microsomes. The settings on record: read-out: Stability. It is filed as ADME, Microsome.
A short description of series [25]: Metabolic stability in human liver microsomes. The note with it: read-out: Stability. The class given is ADME, Microsome.

Calls of active or inactive are those of the source. No cut-off for these calls is given here.

On to `N#Cc1ccc(-c2ccc(S(=O)(=O)Nc3cccc(N)n3)cc2)cc1`, for which the Activity came out at 54% in [1] and 60% in series [2].
For the compound `C[C@@H]1CN(c2ccc(F)cc2C(F)(F)F)CCN1S(=O)(=O)c1ccc(C(N)=O)cc1Cl`, in [3], the inhibition in vivo at 10 mg/kg was found to be 80%. In addition, the clearance in series [4] worked out at 5 mL/min/kg. Moreover, in series [5], the Vd turned out to be 2.6 L/kg. Besides, the exposure (AUC) in series [6] turned out to be 6740 ng·h/mL; in series [10], 17000 ng·h/mL. Moreover, the half-life in series [7] was 7.3 h; in [11], 7.2 h; in series [22] it was more than 0.5 h; in series [23], more than 0.5 h. Besides, the Cmax in series [8] was determined as 1440 ng/mL. The Tmax in [9] was determined as 4 h. This compound gave a bioavailability in [12] of 50%. For the same compound, the inhibition in vivo at 30 mg/kg in series [13] turned out to be 95%. For the same compound, the concentration at 744 h was 1140 ng/mL in series [14]; 8130 ng/g in series [15]; 3620 ng/g in [16]; 1090 ng/mL in [17]; 9540 ng/g in series [18]; 3360 ng/g in [19]. Moreover, the outcome in series [20] and in series [21] was Active.
Turning to `C[C@@H]1CN(c2ccc(F)cc2C(F)(F)F)CCN1S(=O)(=O)c1cccc(-n2cncn2)c1`, the values for the half-life in series [24] and in series [25] were 0.2 h and 0.283 h, respectively.
